In ChEMBL document CHEMBL4689842, “EUbOPEN Chemogenomics Library wave 1” (2021):

Test system: Fibroblast
Experiment: Multiplex assay against human fibroblast
Format: toxicity, cell-based
Procedure, shortened: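 Compound was added to live cells that had been stained at seeding with Hoechst33342, BioTracker Green Microtubule Cytoskeleton Dye, MitoTracker Red and Annexin V Alexa Fluor 680, and imaging followed on a CQ1 microscope at 37°C and 5% CO2. CellPathfinder machine-learning gating divided cells into Hoechst high-intensity objects or normal cells, normal cells into healthy, pyknosed or fragmented nuclei, and pyknosed cells into mitotic or apoptotic. Tubulin, mitochondrial-mass and membrane-permeability phenotypes are per cents of healthy-nucleus cells.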

[1] = 12 h, 1 µM, compound concentration 1 uM, replicate 1
[2] = 12 h, 1 µM, compound concentration 1 uM, replicate 2
[3] = 12 h, 10 µM, compound concentration 10 uM, replicate 1
[4] = 12 h, 10 µM, compound concentration 10 uM, replicate 2
[5] = 24 h, 1 µM, compound concentration 1 uM, replicate 1
[6] = 24 h, 1 µM, compound concentration 1 uM, replicate 2
[7] = 24 h, 10 µM, compound concentration 10 uM, replicate 1
[8] = 24 h, 10 µM, compound concentration 10 uM, replicate 2
[9] = 48 h, 1 µM, compound concentration 1 uM, replicate 1
[10] = 48 h, 1 µM, compound concentration 1 uM, replicate 2
[11] = 48 h, 10 µM, compound concentration 10 uM, replicate 1
[12] = 48 h, 10 µM, compound concentration 10 uM, replicate 2

## CCOc1cc(C(=O)N2CCC(N3CCN(C)CC3)CC2)ccc1Nc1ncc2c(n1)N(C1CCCC1)c1ccccc1C(=O)N2C
[1]
  Population Apoptotic (%): 57%
  Population Fragmented Nuclei (%): 27%
  Population Healthy Nuclei (%): 42%
  Population Hoechst High Intensity Objects (%): 13%
  Population Membrane Permeable-Phenotype (%): 19%
  Population Mitochondria Different-Phenotype (%): 27%
  Population Mitotic Cells (%): 42%
  Population Normal (%): 86%
  Population Pyknosed Nuclei (%): 30%
  Population Tubulin-Different-Phenotype (%): 60%
  Total Cell Count: 200
[2]
  Population Apoptotic (%): 75%
  Population Fragmented Nuclei (%): 6%
  Population Healthy Nuclei (%): 80%
  Population Hoechst High Intensity Objects (%): 10%
  Population Membrane Permeable-Phenotype (%): 4%
  Population Mitochondria Different-Phenotype (%): 76%
  Population Mitotic Cells (%): 25%
  Population Normal (%): 89%
  Population Pyknosed Nuclei (%): 12%
  Population Tubulin-Different-Phenotype (%): 48%
  Total Cell Count: 67
[3]
  Population Apoptotic (%): 58%
  Population Fragmented Nuclei (%): 30%
  Population Healthy Nuclei (%): 44%
  Population Hoechst High Intensity Objects (%): 19%
  Population Membrane Permeable-Phenotype (%): 20%
  Population Mitochondria Different-Phenotype (%): 56%
  Population Mitotic Cells (%): 41%
  Population Normal (%): 80%
  Population Pyknosed Nuclei (%): 25%
  Population Tubulin-Different-Phenotype (%): 86%
  Total Cell Count: 84
[4]
  Population Apoptotic (%): 92%
  Population Fragmented Nuclei (%): 21%
  Population Healthy Nuclei (%): 50%
  Population Hoechst High Intensity Objects (%): 6%
  Population Membrane Permeable-Phenotype (%): 93%
  Population Mitochondria Different-Phenotype (%): 97%
  Population Mitotic Cells (%): 7%
  Population Normal (%): 93%
  Population Pyknosed Nuclei (%): 27%
  Population Tubulin-Different-Phenotype (%): 100%
  Total Cell Count: 69
[5]
  Population Apoptotic (%): 62%
  Population Fragmented Nuclei (%): 29%
  Population Healthy Nuclei (%): 49%
  Population Hoechst High Intensity Objects (%): 11%
  Population Membrane Permeable-Phenotype (%): 12%
  Population Mitochondria Different-Phenotype (%): 17%
  Population Mitotic Cells (%): 37%
  Population Normal (%): 88%
  Population Pyknosed Nuclei (%): 20%
  Population Tubulin-Different-Phenotype (%): 42%
  Total Cell Count: 205
[6]
  Population Apoptotic (%): 22%
  Population Fragmented Nuclei (%): 16%
  Population Healthy Nuclei (%): 72%
  Population Hoechst High Intensity Objects (%): 5%
  Population Membrane Permeable-Phenotype (%): 5%
  Population Mitochondria Different-Phenotype (%): 65%
  Population Mitotic Cells (%): 77%
  Population Normal (%): 94%
  Population Pyknosed Nuclei (%): 11%
  Population Tubulin-Different-Phenotype (%): 27%
  Total Cell Count: 71
[7]
  Population Apoptotic (%): 76%
  Population Fragmented Nuclei (%): 41%
  Population Healthy Nuclei (%): 26%
  Population Hoechst High Intensity Objects (%): 28%
  Population Membrane Permeable-Phenotype (%): 21%
  Population Mitochondria Different-Phenotype (%): 85%
  Population Mitotic Cells (%): 23%
  Population Normal (%): 71%
  Population Pyknosed Nuclei (%): 32%
  Population Tubulin-Different-Phenotype (%): 92%
  Total Cell Count: 74
[8]
  Population Apoptotic (%): 88%
  Population Fragmented Nuclei (%): 10%
  Population Healthy Nuclei (%): 30%
  Population Hoechst High Intensity Objects (%): 11%
  Population Membrane Permeable-Phenotype (%): 100%
  Population Mitochondria Different-Phenotype (%): 96%
  Population Mitotic Cells (%): 11%
  Population Normal (%): 88%
  Population Pyknosed Nuclei (%): 59%
  Population Tubulin-Different-Phenotype (%): 100%
  Total Cell Count: 85
[9]
  Population Apoptotic (%): 78%
  Population Fragmented Nuclei (%): 37%
  Population Healthy Nuclei (%): 51%
  Population Hoechst High Intensity Objects (%): 15%
  Population Membrane Permeable-Phenotype (%): 13%
  Population Mitochondria Different-Phenotype (%): 8%
  Population Mitotic Cells (%): 21%
  Population Normal (%): 84%
  Population Pyknosed Nuclei (%): 10%
  Population Tubulin-Different-Phenotype (%): 43%
  Total Cell Count: 213
[10]
  Population Apoptotic (%): 100%
  Population Fragmented Nuclei (%): 29%
  Population Healthy Nuclei (%): 67%
  Population Hoechst High Intensity Objects (%): 18%
  Population Membrane Permeable-Phenotype (%): 14%
  Population Mitochondria Different-Phenotype (%): 20%
  Population Mitotic Cells (%): 0%
  Population Normal (%): 81%
  Population Pyknosed Nuclei (%): 3%
  Population Tubulin-Different-Phenotype (%): 63%
  Total Cell Count: 116
[11]
  Population Apoptotic (%): 88%
  Population Fragmented Nuclei (%): 35%
  Population Healthy Nuclei (%): 26%
  Population Hoechst High Intensity Objects (%): 25%
  Population Membrane Permeable-Phenotype (%): 33%
  Population Mitochondria Different-Phenotype (%): 41%
  Population Mitotic Cells (%): 11%
  Population Normal (%): 75%
  Population Pyknosed Nuclei (%): 37%
  Population Tubulin-Different-Phenotype (%): 66%
  Total Cell Count: 60
[12]
  Population Apoptotic (%): 93%
  Population Fragmented Nuclei (%): 34%
  Population Healthy Nuclei (%): 46%
  Population Hoechst High Intensity Objects (%): 32%
  Population Membrane Permeable-Phenotype (%): 5%
  Population Mitochondria Different-Phenotype (%): 78%
  Population Mitotic Cells (%): 6%
  Population Normal (%): 67%
  Population Pyknosed Nuclei (%): 18%
  Population Tubulin-Different-Phenotype (%): 89%
  Total Cell Count: 120
